Published values from different studies.
Each line is one published result; the experiments were not run side by side. Values after ≈ are worked out from the molar mass of the structure shown.

Compound | organism | assay | test system | setting | measurement | value
CCCS(=O)(=O)Oc1ccc(C=NNC(=O)CSc2nc3ccc(Cl)cc3c(=O)n2-c2ccccc2)cc1 | Staphylococcus aureus | microbial growth, well diffusion | MRSA | 20 µg/mL | inhibition zone | 2 mm
CNC(C)C1CCC(N)C(OC2C(N)CC(N)C(OC3OCC(C)(O)C(NC)C3O)C2O)O1 (stereo not drawn) | Escherichia coli | microbial killing, broth dilution | ATCC25922 | 24 h | MBC | 4000 µM (≈ 1910 µg/mL)
O=c1cc(Nc2ccccc2)c2ccccc2o1 | Escherichia coli | microbial growth, broth dilution | – | – | MIC90 | 9 µg/mL (≈ 37.9 µM)
CN[C@H](CC(C)C)C(=O)N[C@H]1C(=O)N[C@@H](CC(N)=O)C(=O)N[C@H]2C(=O)N[C@H]3C(=O)N[C@H](C(=O)N[C@H](C(=O)O)c4cc(O)cc(O)c4-c4cc3ccc4O)[C@H](O)c3ccc(c(Cl)c3)Oc3cc2cc(c3O[C@@H]2O[C@H](CO)[C@@H](O)[C@H](O)[C@H]2O[C@H]2C[C@](C)(N)[C@H](O)[C@H](C)O2)Oc2ccc(cc2Cl)[C@H]1O | Micrococcus luteus | microbial growth, broth dilution | ATCC4698 | – | MIC | 0.34 µM
CC(=O)c1sc(N/N=C/c2c(-c3ccccc3)nc3ncccn23)nc1C | Escherichia coli | microbial growth, well diffusion | ATCC25922 | 100 µg/mL | inhibition zone | 14 mm
CC1(C)S[C@@H]2[C@H](NC(=O)[C@H](N)c3ccccc3)C(=O)N2[C@H]1C(=O)O | Micrococcus luteus | microbial growth, broth dilution | ATCC4698 | – | MIC | 1.35 µM
CC(=O)NC[C@H]1CN(c2ccc(N3CCOCC3)c(F)c2)C(=O)O1 | Staphylococcus aureus | microbial growth, agar dilution | ATCC29213 | – | MIC | 2 µg/mL
CCCSc1ccc2nc(NC(=O)OC)[nH]c2c1 | Angiostrongylus cantonensis | parasite motility | – | 24 h, larva | EC50 | 10.7 µM
CN[C@H](CC(C)C)C(=O)N[C@H]1C(=O)N[C@@H](CC(N)=O)C(=O)N[C@H]2C(=O)N[C@H]3C(=O)N[C@H](C(=O)N[C@H](C(=O)O)c4cc(O)cc(O)c4-c4cc3ccc4O)[C@H](O)c3ccc(c(Cl)c3)Oc3cc2cc(c3O[C@@H]2O[C@H](CO)[C@@H](O)[C@H](O)[C@H]2O[C@H]2C[C@](C)(N)[C@H](O)[C@H](C)O2)Oc2ccc(cc2Cl)[C@H]1O | Micrococcus luteus | microbial growth, broth dilution | DSM1790 | – | MIC | 0.17 µM
